A short description of assay [1]: Her2 expression decrease, cell viability multiplex – SKBR3 breast tumor cells, AlphaScreen, ATP viability, primary screen (AID 461;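 active = Her2 level under about 52% in both replicate screens, with viability over 70% of control, limit read from the data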;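 for Her2 level: lower value means less Her2 protein in the cells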;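 for viability: percent of carrier control wells set as 100% viability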). The following applies: SKBR3 Her2 protein level, 18-24 h, measured here: SKBR3 viability, ATP luminescence, at 10 µM. (In general: Bead proximity is the source of the signal in Alpha formats.)
The target of assay [2] is Receptor tyrosine-protein kinase erbB-2 (Homo sapiens) (UniProt P04626). Described as above. The following applies: 18-24 h, at 10 µM, stronger effect = lower value.
Assay [3] in a line: reduced viability of SK-BR-3 breast cancer cells – cell-based, 24 h, human, pilot screen (AID 572;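 active = viability at or below 10% of carrier control in both of two separate runs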;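 note: compound exposure lasted between 18 and 24 h rather than exactly 24 h; 100% = carrier-treated control wells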). The following applies: SK-BR-3 viability, CellTiter-Glo luminescence, at 10 µM, stronger effect = lower value. In general terms: Cellular ATP, detected with luciferase, serves as a proxy for viable cell number.
Assay [4] can be described thus: HUVEC growth inhibition – cell-based, human, primary screen (AID 575;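 active = viability at or below 30% in both replicate assays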;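 note: 100% = median of untreated cell wells with 0.1% DMSO on each plate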). The settings on record: HUVEC proliferation, CellTiter-Glo luminescence, 72 h; at 10 µM; stronger effect = lower value. A digest of the protocol:
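Assay system: primary human umbilical vein endothelial cells / Buffer or medium: endothelial basal medium with 2% FBS plus growth supplements / Compound dosing: one dose, 10 µM final, 0.1% DMSO / Timing: 72 h treatment at 37 °C / Signal: CTG luminescence / Benchmarks: 32 DMSO-only cell-control wells (high), 32 MePR drug-control wells (low) per plate / Plate: collagen-coated 384-well format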

Assay [5] can be described thus: H69AR cell proliferation blockers – human, duplicate replicates, primary screen (AID 580).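 Note: 100% = mean luminescence of untreated wells and 0% = no signal.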 The settings on record: H69AR lung tumor cells viability, ATP luminescence, 72 h; at 10 µM; stronger effect = lower value.
The nature of assay [6]: MRP1 drug-resistance reversers in H69AR cells – cell-based, doxorubicin co-treatment, pilot screen (AID 601;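 active = viability loss from added drug above about 55%, and viability with drug at most 40%, in both replicates, limit read from the data, passing the limit was not always enough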). The settings on record: CellTiter-Glo, 72 h, at 10 µM; for differential viability (reversal): stronger effect = higher value.
Assay [7] in a line: yeast transport mutant growth inhibition pilot in 384-well plates, post-Golgi transport modulator project (AID 636; in the data active = inhibition above about 31%). The following applies: absorbance 615 nm, about 18 h, stronger effect = higher value.
Assay [8] is described as follows: growth suppression of yeast trafficking mutant, preliminary HTS, modulators of trafficking downstream of Golgi apparatus project, 1536-format plate, OD 615 nm (AID 637; in the data active = inhibition above about 30%). The settings on record: yeast transport mutant growth, absorbance 615 nm, 18 h; stronger effect = higher value.
[9] abbreviates: H69AR cells + 2 uM doxorubicin, measured here: viability with 2 uM doxorubicin, stronger effect = lower value.
Setting [10] is: H69AR cells, compound alone cytotoxicity.

The values that follow come from PubChem BioAssay.

The viability is a read-out of living cells in per cent, often relative to untreated cells. As a reminder, the inhibition is the change of the read-out against control, counted positive when it falls.

Calls of active or inactive are those of the source.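 Rule for the calls, unless noted: active = viability at or under a set limit in both replicates, limit being median viability minus 3 SD (cut at about 48% in these data, passing the limit was not always enough); inconclusive = at or under the limit in just one replicate; inactive = at or above the limit in both replicates.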

Chain of Receptor tyrosine-protein kinase erbB-2 (Homo sapiens) (P04626 whole entry, looked up): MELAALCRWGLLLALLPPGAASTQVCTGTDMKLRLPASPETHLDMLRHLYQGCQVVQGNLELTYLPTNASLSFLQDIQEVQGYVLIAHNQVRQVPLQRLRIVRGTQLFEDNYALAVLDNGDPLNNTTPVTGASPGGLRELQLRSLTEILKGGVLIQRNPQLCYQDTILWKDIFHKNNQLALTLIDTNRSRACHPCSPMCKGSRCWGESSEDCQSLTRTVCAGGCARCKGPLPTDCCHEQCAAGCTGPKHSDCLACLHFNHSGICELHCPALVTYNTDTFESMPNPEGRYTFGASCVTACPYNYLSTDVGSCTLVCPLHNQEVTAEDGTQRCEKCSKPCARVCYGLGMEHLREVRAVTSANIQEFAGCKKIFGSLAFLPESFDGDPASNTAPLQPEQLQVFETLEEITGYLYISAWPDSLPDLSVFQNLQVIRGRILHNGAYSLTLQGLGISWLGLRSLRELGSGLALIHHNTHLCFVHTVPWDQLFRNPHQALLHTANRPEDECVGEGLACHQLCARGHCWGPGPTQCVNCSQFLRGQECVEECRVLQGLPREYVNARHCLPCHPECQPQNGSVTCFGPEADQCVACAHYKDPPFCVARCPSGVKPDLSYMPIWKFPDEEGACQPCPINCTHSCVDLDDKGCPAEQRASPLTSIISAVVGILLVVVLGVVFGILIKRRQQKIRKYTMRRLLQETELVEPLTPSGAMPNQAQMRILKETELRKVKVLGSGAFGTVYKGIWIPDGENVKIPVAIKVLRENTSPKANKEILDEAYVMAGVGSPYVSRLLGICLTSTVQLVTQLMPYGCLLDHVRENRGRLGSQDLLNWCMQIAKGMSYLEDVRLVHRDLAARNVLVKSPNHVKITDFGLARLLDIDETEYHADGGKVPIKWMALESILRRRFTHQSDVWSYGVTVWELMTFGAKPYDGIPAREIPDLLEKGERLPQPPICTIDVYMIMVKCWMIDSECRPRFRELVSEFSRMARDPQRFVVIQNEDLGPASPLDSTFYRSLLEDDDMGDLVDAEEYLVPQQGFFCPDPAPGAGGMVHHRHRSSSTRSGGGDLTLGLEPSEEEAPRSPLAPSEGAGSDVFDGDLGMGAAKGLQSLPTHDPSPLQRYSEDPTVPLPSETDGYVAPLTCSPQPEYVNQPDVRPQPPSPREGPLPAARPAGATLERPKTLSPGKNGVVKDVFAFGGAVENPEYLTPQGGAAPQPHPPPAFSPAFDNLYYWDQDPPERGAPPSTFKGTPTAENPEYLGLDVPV

In the case of `CN1CCCN(C(=O)c2cc(=O)[nH]c3ccccc23)c2nc3ccccc3nc21`, the viability was 114% in assay [1]; 114% (inactive) in assay [3]; 84.2% (inactive) in assay [4]; 79.9% (inactive) in assay [5]; 79.3% in assay [6] (setting [9]); 79.9% in assay [6] (setting [10]). For the same compound, the Her2 level in assay [2] is 90% (inactive). Besides, the differential viability (reversal) in assay [6] (H69AR cells + 2 uM doxorubicin) is 0.575% (inactive). Moreover, the values for the inhibition in assay [7] and in assay [8] were -4.93% (inactive) and -2.79% (inactive), respectively.
`Cc1cc(C)n(-c2cc(N3CCOCC3)nc(-c3ccccc3)n2)n1`: the viability in assay [1] was 85%; in assay [3], 85% (inactive); in assay [4], 75.7% (inactive); in assay [5], 73.6% (inactive); in assay [6] (setting [9]), 81%; in assay [6] (setting [10]), 73.6%. Moreover, the Her2 level in assay [2] is 104% (inactive). Also, the differential viability (reversal) in assay [6] (H69AR cells + 2 uM doxorubicin) is -7.4% (inactive). Moreover, the inhibition in assay [7] was -5.79% (inactive); in assay [8], 4.17% (inactive).
On to `Cc1ccc(S(=O)(=O)Cc2ccc(C(=O)NCCCN3CCN(C)CC3)o2)cc1`, for which the viability is 104% in assay [1]; 104% (inactive) in assay [3]; 96.9% (inactive) in assay [4]; 103% (inactive) in assay [5]; 92.1% in assay [6] (setting [9]); 103% in assay [6] (setting [10]). The Her2 level in assay [2] is 99.5% (inactive). In assay [6] (H69AR cells + 2 uM doxorubicin), the differential viability (reversal) was 11% (inactive). The values for the inhibition in assay [7] and in assay [8] were -0.66% (inactive) and -5.64% (inactive), respectively.
Take `CSc1nnc2n(CCc3ccccc3)c(=O)c3c4c(sc3n12)CCCC4`: the viability in assay [1] is 104%; in assay [3], 104% (inactive); in assay [4], 96.3% (inactive); in assay [5], 102% (inactive); in assay [6] (setting [9]) it was 76%; in assay [6] (setting [10]), 102%. Further, the Her2 level in assay [2] is 94% (inactive). Also, the differential viability (reversal) in assay [6] (H69AR cells + 2 uM doxorubicin) was 25.7% (inactive). For the same compound, the inhibition in assay [7] was -1.45% (inactive); in assay [8], 0.16% (inactive).
Consider `CC(C)(C)n1cnc2cc(NS(=O)(=O)c3ccc(Br)cc3)ccc21`, for which the viability in assay [1] was 104%; in assay [3], 104% (inactive); in assay [4] it was 80.2% (inactive); in assay [5], 87% (inactive); in assay [6] (setting [9]), 95.4%; in assay [6] (setting [10]) it was 87%. Further, the Her2 level in assay [2] is 69.5% (inactive). In addition, the differential viability (reversal) in assay [6] (H69AR cells + 2 uM doxorubicin) was -8.39% (inactive). The results for the inhibition in assay [7] and in assay [8] were -1.58% (inactive) and -0.48% (inactive), respectively.
With `COc1cccc(-c2csc3nnc(SCC(=O)c4ccc(NC(C)=O)cc4)n23)c1`, the viability in assay [1] is 108%; in assay [3], 108% (inactive); in assay [4], 92% (inactive); in assay [5], 90% (inactive); in assay [6] (setting [9]), 99.8%; in assay [6] (setting [10]) it was 90%. The Her2 level in assay [2] was 106% (inactive). For the same compound, the differential viability (reversal) in assay [6] (H69AR cells + 2 uM doxorubicin) was -9.79% (inactive). The inhibition in assay [7] was -4.42% (inactive); in assay [8] it was -0.66% (inactive).
Turning to `Cc1ccc(OCC(=O)NCCN2CCCC2)cc1`, the viability in assay [1] is 97.5%; in assay [3] it was 97.5% (inactive); in assay [4] it was 86% (inactive); in assay [5] it was 95.9% (inactive); in assay [6] (setting [9]), 86.4%; in assay [6] (setting [10]), 95.9%. In addition, in assay [2], the Her2 level is 84.5% (inactive). In addition, the differential viability (reversal) in assay [6] (H69AR cells + 2 uM doxorubicin) is 9.56% (inactive). Moreover, the inhibition is -6.8% (inactive) in assay [7] and 2.3% (inactive) in assay [8].
On to `CC(C(=O)NCc1cccnc1)N1C(=O)c2ccccc2C1=O` (stereo not given), for which the viability in assay [1] was 103%; in assay [3] it was 103% (inactive); in assay [4] it was 99.9% (inactive); in assay [5], 93.7% (inactive); in assay [6] (setting [9]) it was 97.5%; in assay [6] (setting [10]), 93.7%. The Her2 level in assay [2] is 97% (inactive). Besides, the differential viability (reversal) in assay [6] (H69AR cells + 2 uM doxorubicin) is -3.79% (inactive). The inhibition in assay [7] was -3.03% (inactive); in assay [8], -4.36% (inactive).
On to `C=CCc1cccc2cc(C(=O)NCc3cccnc3)c(=O)oc12`, for which the viability in assay [1] was 97.5%; in assay [3] it was 97.5% (inactive); in assay [4], 95% (inactive); in assay [5], 95% (inactive); in assay [6] (setting [9]) it was 90.1%; in assay [6] (setting [10]), 95%. Besides, the Her2 level in assay [2] was 112% (inactive). Also, the differential viability (reversal) in assay [6] (H69AR cells + 2 uM doxorubicin) is 4.88% (inactive). Moreover, the inhibition is -0.52% (inactive) in assay [7] and -9.33% (inactive) in assay [8].
For the compound `Cc1cc(C)c(-c2cc(C(=O)Nc3c(C)n(C)n(-c4ccccc4)c3=O)[nH]n2)c(O)c1`, the viability in assay [1] was 99.5%; in assay [3] it was 99.5% (inactive); in assay [4] it was 97.5% (inactive); in assay [5] it was 105% (inactive); in assay [6] (setting [9]) it was 100%; in assay [6] (setting [10]) it was 105%. In assay [2], the Her2 level is 98% (inactive). In addition, the differential viability (reversal) in assay [6] (H69AR cells + 2 uM doxorubicin) was 4.32% (inactive). Besides, the inhibition in assay [7] is -1.97% (inactive); in assay [8], -5.09% (inactive).
Take `COCCN(C(=O)Cn1nnc2ccccc21)C(C(=O)NC1CCCC1)c1cc(OC)ccc1OC` (stereo not given): the viability in assay [1] is 86%; in assay [3], 86% (inactive); in assay [4] it was 101% (inactive); in assay [5], 93.9% (inactive); in assay [6] (setting [9]) it was 94.1%; in assay [6] (setting [10]), 93.9%. In addition, in assay [2], the Her2 level was 106% (inactive). In addition, in assay [6] (H69AR cells + 2 uM doxorubicin), the differential viability (reversal) is -0.19% (inactive). Moreover, the inhibition was -0.8% (inactive) in assay [7] and -4.92% (inactive) in assay [8].
Consider `Cc1ccc(CN2C(=O)CCC2C(=O)NC2CCCC2)cc1` (stereo not given), for which the viability in assay [1] was 132%; in assay [3], 132% (inactive); in assay [4], 94.3% (inactive); in assay [5] it was 94.1% (inactive); in assay [6] (setting [9]) it was 95.1%; in assay [6] (setting [10]), 94.1%. Besides, the Her2 level in assay [2] is 95.5% (inactive). Moreover, in assay [6] (H69AR cells + 2 uM doxorubicin), the differential viability (reversal) is -1.04% (inactive). The inhibition in assay [7] is -6.13% (inactive); in assay [8] it was 4.59% (inactive).
Take `Cc1ccccc1-n1nnnc1SCC(=O)Nc1ccc(S(=O)(=O)N2CCCC2)cc1`: the viability in assay [1] is 70.5%; in assay [3], 70.5% (inactive); in assay [4], 94.6% (inactive); in assay [5], 85% (inactive); in assay [6] (setting [9]), 88%; in assay [6] (setting [10]) it was 85%. Also, the Her2 level in assay [2] is 100% (inactive). Besides, the differential viability (reversal) in assay [6] (H69AR cells + 2 uM doxorubicin) is -2.96% (inactive). Further, the inhibition is 0.53% (inactive) in assay [7] and 2.1% (inactive) in assay [8].
Regarding `CC1=C/C(=C/N(C)c2ccccc2)C(=O)S1`, the viability in assay [1] was 109%; in assay [3], 109% (inactive); in assay [4], 79.7% (inactive); in assay [5], 89.3% (inactive); in assay [6] (setting [9]), 85.2%; in assay [6] (setting [10]), 89.3%. Further, the Her2 level in assay [2] is 94% (inactive). Also, in assay [6] (H69AR cells + 2 uM doxorubicin), the differential viability (reversal) was 4.12% (inactive). Also, the results for the inhibition in assay [7] and in assay [8] were 0.41% (inactive) and -3.49% (inactive), respectively.
